Paper PMC7215194 (Heliyon, 2020)

Key:
A431 cells [1] = assay: TAMRA-peptides internalization assay, confocal microscopy of living cells; format: cell-based, human
How it was run: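 A431 cells (2.5 × 10^5) were seeded in coverslip-bottom imaging dishes in DMEM with 10% FBS. After 6 h, serum-deprived medium with N-terminal 5(6)-TAMRA-labeled test peptides (20 μg/ml) was added for 5 min or overnight, with free TAMRA (1.7 μM) as control. Living cells were gently washed and imaged by confocal microscopy with a 63x objective, 561 nm laser and white light, taking z-planes every 0.8 μm.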

A431 cells [2] = assay: Artificial wound healing assay; format: cell-based, human; conditions: for effect of W-7/W-12 on cell migration in the absence of EGF: 20 μM, no EGF, time-lapse 48 h, n = 3
A431 cells [3] = assay: Cell detachment assay; format: cell-based, human; conditions: overnight with 20 μg/ml peptides or 20 μM W-7/W-12, then 1 mM EGTA, n = 3
How it was run: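 A431 cells (DMEM, 2 mM L-glutamine, 10% FBS, 37 °C, 5% CO2) were seeded at 10^6 per 60 mm dish in 10% FBS. After 6 h, test peptides (20 μg/ml) or W-7/W-12 (20 μM) in DMSO were added in serum-deprived medium overnight, with 0.2–0.4% DMSO vehicle controls. Cells were then exposed to 1 mM EGTA, and detached cells in aliquots were counted in a Neubauer chamber over time. Values are mean ± SEM percent detached, n = 3.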

A431 cells [4] = assay: Anchorage-independent growth assay in soft agar; format: cell-based, human; conditions: 14 days, n = 4; for effect on size and number of colonies grown in soft agar: 20 μM W-7 or 25 μM W-12, 10% FBS, colonies >60 μm
How it was run: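 A431 cells (10^5 per 60 mm dish) suspended in DMEM ± 10% (v/v) FBS with 10 mM NaOH-Hepes pH 7.5 in 0.3% agarose, layered over 0.5% agarose. Fed every 72–96 h with fresh medium ± 10 nM EGF, 20 μM W-7 or 25 μM W-12 in DMSO; vehicle 0.4% DMSO. Imaged at day 14 with a 4x objective; colonies ≥60 μm counted.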

hepatocarcinoma cells = conditions: EGF-dependent vs basal EGF-independent proliferation; cited from earlier work

With “5(6)-carboxytetramethylrhodamine [free TAMRA]” the “membrane blebbing (initiation of apoptosis) of treated cells” value (A431 cells [1]) was “not observed”.
With `NCCCCCCNS(=O)(=O)c1cccc2c(Cl)cccc12` [W-7, N-(6-aminohexyl)-5-chloro-1-naphthalenesulfonamide] the “effect of W-7/W-12 on cell migration in the absence of EGF” value (A431 cells [2]) was “increased the initial migration rate of the cells, particularly with the high affinity inhibitor W-7”, the “effect on cell detachment with EGTA” value (A431 cells [3]) was “only partially” and the “effect on size and number of colonies grown in soft agar” value (A431 cells [4]) was “strongly inhibits”. For the same compound, the “effect of W-7 on proliferation of hepatocarcinoma cells” value (hepatocarcinoma cells) was “inhibits EGF-dependent but not basal EGF-independent proliferation of hepatocarcinoma cells”.
For `NCCCCNS(=O)(=O)c1ccc2ccccc2c1` [W-12, N-(4-aminobutyl)-2-naphthalenesulfonamide], the “effect of W-7/W-12 on cell migration in the absence of EGF” value (A431 cells [2]) was “increased the initial migration rate of the cells”, the “effect on cell detachment with EGTA” value (A431 cells [3]) was “only partially” and the “effect on size and number of colonies grown in soft agar” value (A431 cells [4]) was “very low effect”.
With EGF: epidermal growth factor the “delayed action of EGF on the initiation of cell migration” value (A431 cells [2]; 10 nM EGF, n = 9) was 11.5 ± 1.4 h and the “effect of EGF on anchorage-independent growth in soft agar” value (A431 cells [4]; 10 nM EGF) was “particularly decreasing the size of the colonies”.
